Results: ChEMBL document CHEMBL1811885, “Antiplasmodial sesquiterpene alkaloids from the roots of Maytenus mekongensis” (J Nat Prod, 2011)
In brackets after ≈: the same amount, converted by molar mass. Activity calls are given as the source filed them. The rule behind the calls is not given here.

Experiments:
Plasmodium falciparum = experiment: Antiplasmodial activity against multi drug-resistant Plasmodium falciparum K1 infected in human type A+ erythrocytes assessed as inhibition of [G-3H]hypoxanthine incorporation after 42 hrs by scintillation counting; assay type: functional, organism-based; details: for IC50: K1, 42 h
MCF7 = experiment: Cytotoxicity against human MCF7 cells by SRB assay; assay type: functional, cell-based
Summary of the method: (§1)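 Colorimetric growth assay following the Skehan method, run on three human lines: KB (oral epidermal carcinoma), MCF7 (breast adenocarcinoma) and NCI-H187 (small cell lung).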

KB = experiment: Cytotoxicity against human KB cells by SRB assay; assay type: functional, cell-based; summary of the method: as §1
NCI-H187 = experiment: Cytotoxicity against human NCI-H187 cells by SRB assay; assay type: functional, cell-based; summary of the method: as §1

CC(=O)OC[C@]12[C@H](OC(C)=O)[C@H](OC(C)=O)[C@@H]3[C@@H](OC(C)=O)[C@@]14O[C@@]3(C)COC(=O)c1cccnc1C(C)C(C)C(=O)O[C@@H]([C@H](OC(C)=O)[C@@H]2OC(=O)c1ccccc1)[C@]4(C)O (some centres undefined)
Activity (Plasmodium falciparum): inactive

CC(=O)OC[C@@]12[C@H](OC(C)=O)[C@H](OC(C)=O)[C@@H]3[C@@H](OC(=O)c4ccccc4)[C@@]14O[C@@]3(C)COC(=O)c1cccnc1CC[C@H](C)C(=O)O[C@@H]([C@H](OC(C)=O)[C@@H]2OC(=O)c1ccccc1)[C@]4(C)O
IC50 (Plasmodium falciparum): 2.5 µM

CC(=O)OC[C@@]12[C@H](OC(C)=O)[C@@H](OC(C)=O)[C@@H]3[C@@H](OC(C)=O)[C@@]14O[C@@]3(C)COC(=O)c1cccnc1[C@@H](C)[C@H](C)C(=O)O[C@@H]([C@H](OC(C)=O)[C@@H]2OC(=O)c1ccccc1)[C@]4(C)O
Activity (Plasmodium falciparum): inactive

CC(=O)OC[C@@]12[C@H](OC(C)=O)[C@H](OC(C)=O)[C@@H]3[C@@H](OC(=O)c4ccccc4)[C@@]14O[C@@]3(C)COC(=O)c1cccnc1CC[C@](C)(OC(C)=O)C(=O)O[C@@H]([C@H](OC(C)=O)[C@@H]2OC(=O)c1ccccc1)[C@]4(C)O
IC50 (Plasmodium falciparum): 3.5 µM

CC(=O)OC[C@@]12[C@H](OC(C)=O)[C@H](OC(C)=O)[C@@H]3[C@@H](OC(=O)c4ccccc4)[C@@]14O[C@@]3(C)COC(=O)c1cccnc1CC[C@](C)(OC(C)=O)C(=O)O[C@@H]([C@H](OC(C)=O)[C@@H]2OC(C)=O)[C@]4(C)O [MEKONGENSINE]
Activity (MCF7): inactive | IC50 (Plasmodium falciparum): 3.1 µM | IC50 (KB): 28.2 µg/mL (≈ 30.5 µM) | Activity (NCI-H187): inactive

CC(=O)OC[C@@]12[C@H](OC(C)=O)[C@@H](OC(C)=O)[C@@H]3[C@@H](OC(=O)c4ccccc4)[C@@]14O[C@@]3(C)COC(=O)c1cccnc1CC[C@](C)(OC(C)=O)C(=O)O[C@@H]([C@H](OC(C)=O)[C@@H]2OC(C)=O)[C@]4(C)O
IC50 (Plasmodium falciparum): 3.9 µM

CC(=O)OC[C@@]12[C@H](OC(C)=O)[C@H](OC(C)=O)[C@@H]3[C@@H](OC(=O)c4ccccc4)[C@@]14O[C@@]3(C)COC(=O)c1cccnc1CC[C@H](C)C(=O)O[C@@H]([C@H](OC(C)=O)[C@@H]2OC(C)=O)[C@]4(C)O
Activity (MCF7): inactive | IC50 (Plasmodium falciparum): 3.1 µM | IC50 (KB): 46.7 µg/mL (≈ 53.8 µM) | Activity (NCI-H187): inactive

CC(=O)OC[C@]12[C@H](OC(C)=O)[C@H](OC(C)=O)[C@@H]3[C@@H](OC(C)=O)[C@@]14O[C@@]3(C)COC(=O)c1cccnc1C(C)C(C)C(=O)O[C@@H]([C@H](OC(C)=O)[C@@H]2OC(C)=O)[C@]4(C)O (some centres undefined)
Activity (Plasmodium falciparum): inactive
